Assay results as given in ChEMBL document CHEMBL1806465, “Synthesis and biological evaluation of 4-nitro-substituted 1,3-diaryltriazenes as a novel class of potent antitumor agents” (Eur J Med Chem, 2011).
Calls of active or inactive are those of the source. The calls are words filed in the database; no cut-off is given here.

Assays:
[1] = Therapeutic index, ratio IC50 for cisplatin-resistant human CA3ST cells to IC50 for normal human fibroblasts; format: cell-based; settings: read-out: Ratio IC50
Method in brief: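 IC50 values came from an MTT assay. Cells were seeded at 3000 per well and dosed the next day, with each concentration in quadruplicate. After 72 h at 37 °C, MTT (20 µg/well) was added for 4 h; formazan was dissolved in DMSO and read at 545 nm. Each experiment was done three times. Normal skin fibroblasts were used at 32 and 36 population doublings. T.I. = tumor-cell IC50 / fibroblast IC50.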

[2] = tested on: HeLa; assay: Cell cycle arrest in human HeLa cells assessed as accumulation at subG1 phase at 7 uM after 24 hrs by propidium iodide staining -based flow cytometry (reference value: 9.4 %); format: functional
Method in brief: (§1)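 HeLa seeded at 100 000 cells/well, treated next day with 0.78, 7 or 21 µM for 24, 48 or 72 h. Adherent plus floating cells collected, PBS-washed, fixed overnight in 70% ethanol at −20 °C, RNase A 30 µg/ml 1 h RT, propidium iodide 16.7 µg/ml 30 min dark; DNA content by flow cytometry, phase percentages including subG1 reported.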

[3] = tested on: HeLa; assay: Cell cycle arrest in human HeLa cells assessed as accumulation at subG1 phase at 21 uM after 24 hrs by propidium iodide staining -based flow cytometry (reference value: 9.4 %); format: functional; method in brief: as §1
[4] = tested on: HeLa; assay: Cell cycle arrest in human HeLa cells assessed as accumulation at subG1 phase at 21 uM after 48 hrs by propidium iodide staining -based flow cytometry (reference value: 8.5 %); format: functional; method in brief: as §1
[5] = tested on: HeLa; assay: Cell cycle arrest in human HeLa cells assessed as accumulation at G0/G1 phase at 0.78 uM after 72 hrs by propidium iodide staining -based flow cytometry (reference value: 66.9 %); format: functional; method in brief: as §1
[6] = tested on: HeLa; assay: Cell cycle arrest in human HeLa cells assessed as accumulation at G0/G1 phase at 21 uM after 72 hrs by propidium iodide staining -based flow cytometry (reference value: 66.9 %); format: functional; method in brief: as §1
[7] = tested on: HeLa; assay: Cell cycle arrest in human HeLa cells assessed as accumulation at S phase at 0.78 uM after 72 hrs by propidium iodide staining -based flow cytometry (reference value: 23.5 %); format: functional; method in brief: as §1
[8] = tested on: HeLa; assay: Cell cycle arrest in human HeLa cells assessed as accumulation at S phase at 7 uM after 72 hrs by propidium iodide staining -based flow cytometry (reference value: 23.5 %); format: functional; method in brief: as §1
[9] = tested on: HeLa; assay: Cell cycle arrest in human HeLa cells assessed as accumulation at subG1 phase at 21 uM after 72 hrs by propidium iodide staining -based flow cytometry (reference value: 7.2 %); format: functional; method in brief: as §1
[10] = tested on: HeLa; assay: Induction of reactive oxygen species generation in human HeLa cells after 8 hrs by FACS analysis; format: functional, cell-based
Method in brief: (§2)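 Logarithmically growing HeLa cells were preloaded with 10 µM CM-H2DCFDA for 1 h. They were then exposed to 7, 20 or 40 µM for 8 h, or to 7 µM for 2, 4 or 6 h. Cells were trypsinized, fixed in cold 80% methanol, resuspended in PBS and read for fluorescence by flow cytometry. The positive control was 0.01% H2O2 for 30 min.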

[11] = tested on: HeLa; assay: Induction of reactive oxygen species generation in human HeLa cells at 7 uM after 6 hrs by FACS analysis; format: functional, cell-based; method in brief: as §2
[12] = tested on: HeLa; assay: Induction of CHOP expression in human HeLa cells at 7 uM after 16 to 48 hrs by Western blot analysis; format: functional, cell-based
Method in brief: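 Log-phase HeLa exposed to a concentration series for 48 h, or to 7 µM over a time course. Extracts resolved on 10% SDS gels, blotted to nitrocellulose, blocked 5% milk; anti-CHOP 1:1000 in 5% BSA overnight at 4 °C, HRP secondary 1:5000 2 h RT, ECL detection; ERK2 reprobe as loading control.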

[13] = tested on: HeLa; assay: Induction of apoptotis in human HeLa cells assessed as cleavage of apoptotic protein PARP at 7 uM after 48 hrs by Western blot analysis; format: functional, cell-based
Method in brief: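 HeLa cells were treated for 48 h at 7 µM and analysed by Western blot (10% SDS gels, nitrocellulose, HRP secondary, ECL, ERK2 loading control) for cleavage of apoptotic proteins. Antibodies: anti-PARP 1:4000; anti-caspase-3 and anti-caspase-8 1:1000; rabbit polyclonal anti-caspase-9 1:1000.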

SMILES: CC(=O)N(/N=N/c1ccc([N+](=O)[O-])cc1Cl)c1ccc([N+](=O)[O-])cc1Cl
- selectivity ratio [1]: 0.045
- Activity [2]: 13.2%
- Activity [3]: 16.4%
- Activity [4]: 46.5%
- Activity [5]: 59.1%
- Activity [6]: 79%
- Activity [7]: 32.5%
- Activity [8]: 15.2%
- Activity [9]: 80.2%
- Activity [10]: Dose-dependent effect
- Activity [11]: Active
- Activity [12]: Active
- Activity [13]: Active
